Data as given in ChEMBL document CHEMBL4715800, “Synthesis and Antiviral Evaluation of Octadecyloxyethyl Benzyl 9-[(2-Phosphonomethoxy)ethyl]guanine (ODE-Bn-PMEG), a Potent Inhibitor of Transient HPV DNA Amplification” (J Med Chem, 2016).

How the values were obtained:
[1] = Selectivity index, ratio of CC50 for C-33-A cells to EC50 for inhibition of HPV-18 DNA amplification in C-33-A cells
Procedure, shortened: (§1)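 Ratio CC50/EC50. CC50 is from CellTiter-Glo in C33A cells. EC50 is from NanoLuc luciferase readout of HPV ori-plasmid replication in C33A cells cotransfected with type-matched E1/E2 vectors.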

[2] = Inhibition of HPV-18 DNA amplification in C-33-A cells incubated for 48 hrs by luciferase reporter gene assay; format: functional, cell-based, human papillomavirus 18
Procedure, shortened: (§2)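 HPV-negative cervical cancer C33A cells transiently transfected with type-matched HPV-11, -16 or -18 E1 and E2 expression vectors plus an ori-plasmid carrying a NanoLuc reporter. After drug dilutions and incubation, ori-plasmid replication is read as the rise in luciferase activity and EC50 is determined. Cytotoxicity (CC50) is measured in C33A cells by CellTiter-Glo.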

[3] = Inhibition of HIV1 92US727 replication in PHA-P-stimulated human PBMCs incubated for 7 days by reverse transcriptase activity based assay; format: functional, cell-based, Human immunodeficiency virus 1, PBMC
Procedure, shortened: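 Human PBMCs infected with a clinical HIV-1 isolate, with AZT as the positive control. Results are the mean of three replicates.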

[4] = Inhibition of HPV-16 DNA amplification in C-33-A cells incubated for 48 hrs by luciferase reporter gene assay; format: functional, cell-based, Human papillomavirus 16; procedure, shortened: as §2
[5] = Inhibition of HPV-16 DNA amplification in HEK293 cells incubated for 48 hrs by qPCR analysis; format: functional, cell-based, Human papillomavirus 16
Procedure, shortened: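 HEK-293 cells cotransfected with an HPV-16 origin-containing plasmid and HPV-16 E1 and E2 expression vectors, then treated with drug dilutions and incubated. Ori-plasmid amplification quantified by real-time qPCR; EC50 calculated from at least three independent experiments.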

[6] = Selectivity index, ratio of CC50 for C-33-A cells to EC50 for inhibition of HPV-16 DNA amplification in C-33-A cells; procedure, shortened: as §1
[7] = Selectivity index, ratio of CC50 for C-33-A cells to EC90 for inhibition of HPV-18 DNA amplification in C-33-A cells
Procedure, shortened: (§3)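 Ratio CC50/EC90. CC50 is from CellTiter-Glo cytotoxicity in C33A cells. EC90 is from NanoLuc luciferase readout of HPV-16 or -18 ori-plasmid replication in C33A cells cotransfected with type-matched E1/E2 vectors.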

[8] = test system: HFF; experiment: (§4) Cytotoxicity in HFF cells incubated for 7 days by CellTiter-Glo assay; format: cell-based; conditions: human, hff, 168 h; time 7 day
[9] = Inhibition of HSV2 replication in HFF cells incubated for 7 days; format: functional, cell-based, Human alphaherpesvirus 2
[10] = Inhibition of HPV-11 DNA amplification in HEK293 cells incubated for 48 hrs by qPCR analysis; format: functional, cell-based, human papillomavirus 11
Procedure, shortened: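 HEK-293 cells cotransfected with an HPV-11 origin-containing plasmid and HPV-11 E1 and E2 expression vectors, then exposed to drug dilutions and incubated. Ori-plasmid amplification is measured by quantitative real-time PCR and EC50 is calculated. At least three independent experiments.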

[11] = Selectivity index, ratio of CC50 for HEK293 cells to EC50 for inhibition of HPV-11 DNA amplification in HEK293 cells
Procedure, shortened: (§5)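 Ratio CC50/EC50 in HEK-293 cells. CC50 is by CellTiter-Glo. EC50 is by qPCR of HPV-11 or HPV-16 ori-plasmid amplification in cells cotransfected with type-matched E1/E2 expression vectors.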

[12] = Selectivity index, ratio of CC50 for C-33-A cells to EC50 for inhibition of HPV-11 DNA amplification in C-33-A cells; procedure, shortened: as §1
[13] = Selectivity index, ratio of CC50 for HFF to EC50 for inhibition of HSV2 replication in HFF cells; format: toxicity, cell-based; conditions: human; for selectivity ratio: HFF cells, read-out: Ratio CC50/EC50
[14] = test system: HEK293; experiment: Cytotoxicity in HEK293 cells by CellTiter-Glo assay; conditions: human, hek293
[15] = Inhibition of HPV-11 DNA amplification in C-33-A cells incubated for 48 hrs by luciferase reporter gene assay; format: functional, cell-based, human papillomavirus 11; procedure, shortened: as §2
[16] = Selectivity index, ratio of CC50 for HEK293 cells to EC50 for inhibition of HPV-16 DNA amplification in HEK293 cells; procedure, shortened: as §5
[17] = Cytotoxicity in human PBMC cells; format: cell-based
Procedure, shortened: (§6)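 Human PBMCs infected with a clinical HIV-1 isolate, with AZT as positive control. EC50 and CC50 reported as mean ± SD of three replicates; selectivity index = CC50/EC50.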

[18] = Selectivity index, ratio of CC50 for C-33-A cells to EC90 for inhibition of HPV-16 DNA amplification in C-33-A cells; procedure, shortened: as §3
[19] = Selectivity index, ratio of CC50 for C-33-A cells to EC90 for inhibition of HPV-11 DNA amplification in C-33-A cells
[20] = as §4; format: cell-based; conditions: human, HFF cells; time 7 day
[21] = Selectivity index, ratio of CC50 for human PBMC to EC50 for inhibition of HIV1 92US727 replication in PHA-P-stimulated human PBMCs; format: toxicity; conditions: PBMCs, read-out: Ratio CC50/EC50; procedure, shortened: as §6
[22] = Cytotoxicity in human C-33-A cells by CellTiter-Glo reagent assay; format: cell-based; conditions: C-33-A cells; procedure, shortened: as §2
[23] = Cytotoxicity in HEK293 cells by CellTiter-Glo assay; conditions: human, HEK293 cells
[24] = Drug uptake in HFF cells at 1 uM incubated for 1 to 48 hrs using [14C]-labelled compound by liquid scintillation counting; format: ADME, cell-based; conditions: human, time 1-48 hrs
Procedure, shortened: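 HFF cells exposed to 1 μM [14C]-labelled compound for 1 to 48 h. Cell-associated radioactivity measured in duplicate to assess uptake.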

[25] = Drug level in HFF cells treated with 1 uM [14C]-labelled ODE-Bn-PMEG assessed as compound levels incubated for 48 hrs by liquid scintillation counting; format: ADME, cell-based; conditions: human
[26] = Human immunodeficiency virus 1, 92US727, PBMC, 168 h
[27] = Human alphaherpesvirus 2, HFF, 168 h
[28] = human papillomavirus 18, C-33-A, 48 h
[29] = Human papillomavirus 16, C-33-A, 48 h
[30] = human papillomavirus 11, C-33-A, 48 h

| SMILES | Ratio CC50/EC50 [1] | EC50 ([2]; c-33-a) | EC90 ([2]; time 48 hrs) | EC50 ([4]; c-33-a) | EC90 ([4]; time 48 hrs) | EC50 [5] | Ratio CC50/EC50 [6] | Ratio [7] | EC50 [10] | Ratio CC50/EC50 [11] | Ratio CC50/EC50 [12] | CC50 [14] | EC50 ([15]; c-33-a) | EC90 ([15]; time 48 hrs) | Ratio CC50/EC50 [16] | CC50 ([17]; pbmc) | Ratio [18] | Ratio [19] | EC50 [3, 26] | CC50 at 168 h [20] | further results |
| --- | --- | --- | --- | --- | --- | --- | --- | --- | --- | --- | --- | --- | --- | --- | --- | --- | --- | --- | --- | --- | --- |
| CCCCCCCCCCCCCCCCCCOCCOP(=O)(COCCn1cnc2c(=O)[nH]c(N)nc21)OCc1ccccc1 (stereo in doubt; form 2) | >130 | 0.08 µM | 0.72 µM | 0.14 µM | 0.89 µM | 0.39 µM | >71 | >14 | 0.4 µM | 230 | >24 | 91 µM | 0.41 µM | 1.4 µM | 230 | 0.07 µM | >11 | >7 |  |  | EC50 ([3]; pbmc): 0.004 µM; CC50 [8]: 5.4 µM; EC50 ([9]; hff): 0.033 µM; Ratio CC50/EC50 [13]: 160 |
| CCCCCCCCCCCCCCCCCCOCCOP(=O)(COCCn1cnc2c(=O)[nH]c(N)nc21)OCc1ccccc1 (stereo in doubt; form 3) | >37 | 0.27 µM | 1.4 µM | 0.22 µM | 1.5 µM | 0.69 µM | >45 | >7 | 0.5 µM | 170 | >14 | 83 µM | 0.71 µM | 2.5 µM | 120 | 0.04 µM | >7 | >4 | 0.003 µM | 6.1 µM | EC50 [9, 27]: 0.032 µM; selectivity ratio [21]: 16.3; selectivity ratio [13]: 190; CC50 [22]: > 10 µM |
| Nc1nc2c(ncn2COCCO)c(=O)[nH]1 [ACYCLOVIR] |  |  |  |  |  |  |  |  |  |  |  |  |  |  |  |  |  |  |  | > 300 µM | EC50 [9, 27]: 0.99 µM; selectivity ratio [13]: > 300 |
| Nc1ccn(C[C@@H](CO)OCP(=O)(O)O)c(=O)n1.O.O [CIDOFOVIR] | >1 |  |  |  |  | 150 µM | >1 | 1 | 150 µM | >2 | 1 |  |  |  | >2 |  | 1 | 1 |  |  | EC50 [2, 28]: 260 µM; EC90 [2, 28]: > 300 µM; EC50 [4, 29]: 220 µM; EC90 [4, 29]: > 300 µM; CC50 [23]: > 300 µM; CC50 [22]: > 300 µM; EC50 [15, 30]: > 300 µM; EC90 [15, 30]: > 300 µM |
| Nc1nc2c(ncn2CCOCP(=O)(O)O)c(=O)[nH]1 [GS-438] |  |  |  |  |  |  |  |  |  |  |  |  |  |  |  |  |  |  |  |  | Drug uptake [24]: Active; Drug uptake [25]: Active |
| Cc1cn([C@H]2C[C@H](N=[N+]=[N-])[C@@H](CO)O2)c(=O)[nH]c1=O [ZIDOVUDINE] |  |  |  |  |  |  |  |  |  |  |  |  |  |  |  |  |  |  | 0.004 µM |  | selectivity ratio [21]: > 250; CC50 ([17]; PBMC cells): > 1 µM |
